{
  "source": "ChEMBL document CHEMBL4028864",
  "about": "(J Med Chem, 2017)",
  "key": {"[1]": {"test": "Cytotoxicity against human AC10 cells assessed as cell viability at 100 uM after 24 hrs by CellTiter-Glo assay relative to control", "type": "cell-based", "settings": "read-out: Activity; call rule not given here", "method_in_brief": "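AC10 human cardiomyocytes seeded at 5000 cells/well the day before treatment. Cells were exposed for 24 h at 37 °C to a range of 0.315–100 μM final (0.5% DMSO). Viability was read by CellTiter-Glo luminescence.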"}, "[2]": {"system": "KMS-12-BM", "test": "Induction of apoptosis in human KMS-12-BM cells assessed as increase in cleaved PARP level at 1 to 6 uM after 24 hrs by immunoblotting analysis", "type": "functional, cell-based", "method_in_brief": "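KMS-12-BM and MOLM-14 cells were treated for 24 h and then lysed. Cleaved PARP was detected by immunoblotting.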"}, "[3]": {"test": "Cmax in Wistar rat at 5 mg/kg, po administered via gavage by LC-MS/MS analysis", "type": "ADME, organism-based", "design": "dose 5 mg/kg, route oral", "settings": "in vivo", "method_in_brief": "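Wistar rats given a single 5 mg/kg oral dose. Plasma concentration–time profiles were plotted as mean ± SEM and sampled through 24 h postdose.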"}, "[4]": {"test": "Terminal half life in Wistar rat at 1 mg/kg, iv by LC-MS/MS analysis", "type": "ADME, organism-based", "settings": "in vivo, read-out: beta t1/2 (converted)", "method_in_brief": "(§1)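 Wistar rats given a single 1 mg/kg iv dose. Plasma concentration–time profiles were plotted as mean ± SEM and sampled through 24 h postdose. Values were taken from the iv profile.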"}, "[5]": {"molecular_target": "Receptor-type tyrosine-protein kinase FLT3 (Homo sapiens) (UniProt P36888)", "test": "Inhibition of human FLT3 using EAIYAAPFAKKK as substrate at 1 uM in presence of [gamma-33P]-ATP relative to control", "method_in_brief": "(§2)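 Kinase inhibition was tested by radiometric \"Hotspot\" profiling at a contract laboratory with 10 μM ATP.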"}, "[6]": {"system": "HEL 92.1.7", "test": "cells", "type": "functional, cell-based", "settings": "Homo sapiens, HEL 92.1.7, 36 h"}, "[7]": {"molecular_target": "T1, Tyrosine-protein kinase JAK3 (Homo sapiens, UniProt P52333)", "T1 sequence (P52333 whole entry)": "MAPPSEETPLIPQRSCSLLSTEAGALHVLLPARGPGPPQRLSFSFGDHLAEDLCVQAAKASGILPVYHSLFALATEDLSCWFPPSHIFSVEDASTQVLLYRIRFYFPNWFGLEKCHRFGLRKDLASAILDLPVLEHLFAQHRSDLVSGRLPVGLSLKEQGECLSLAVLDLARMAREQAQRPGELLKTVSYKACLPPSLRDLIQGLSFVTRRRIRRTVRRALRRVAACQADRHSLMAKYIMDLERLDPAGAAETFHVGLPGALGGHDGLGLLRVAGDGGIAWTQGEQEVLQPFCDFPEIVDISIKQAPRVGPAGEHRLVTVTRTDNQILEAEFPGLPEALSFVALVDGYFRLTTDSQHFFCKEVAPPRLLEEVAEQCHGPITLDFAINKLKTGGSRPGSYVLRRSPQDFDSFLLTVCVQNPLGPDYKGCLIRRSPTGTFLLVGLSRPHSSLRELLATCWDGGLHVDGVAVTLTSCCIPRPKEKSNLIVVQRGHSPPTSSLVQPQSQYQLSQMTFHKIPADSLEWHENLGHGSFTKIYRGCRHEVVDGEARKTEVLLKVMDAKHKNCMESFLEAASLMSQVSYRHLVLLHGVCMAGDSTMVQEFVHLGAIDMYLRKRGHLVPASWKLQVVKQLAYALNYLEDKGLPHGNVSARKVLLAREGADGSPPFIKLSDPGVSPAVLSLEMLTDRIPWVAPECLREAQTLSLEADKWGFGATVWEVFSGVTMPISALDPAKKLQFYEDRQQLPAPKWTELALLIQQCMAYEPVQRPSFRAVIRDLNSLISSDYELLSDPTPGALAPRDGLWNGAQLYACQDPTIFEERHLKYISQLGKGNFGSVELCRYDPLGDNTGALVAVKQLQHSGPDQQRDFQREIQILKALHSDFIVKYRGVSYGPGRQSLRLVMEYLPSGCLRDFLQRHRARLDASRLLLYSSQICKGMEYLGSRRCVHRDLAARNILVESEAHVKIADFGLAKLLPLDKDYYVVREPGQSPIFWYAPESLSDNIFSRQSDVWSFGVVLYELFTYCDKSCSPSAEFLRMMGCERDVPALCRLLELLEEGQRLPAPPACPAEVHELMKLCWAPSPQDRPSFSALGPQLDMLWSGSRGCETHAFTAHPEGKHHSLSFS", "test": "Inhibition of human JAK3 using GEEEEYFELVKKKK as substrate in presence of [gamma-33P]-ATP", "method_in_brief": "as §2"}, "[8]": {"molecular_target": "Histone deacetylase 9 (Homo sapiens, UniProt Q9UKV0)", "sequence (Q9UKV0 whole entry)": "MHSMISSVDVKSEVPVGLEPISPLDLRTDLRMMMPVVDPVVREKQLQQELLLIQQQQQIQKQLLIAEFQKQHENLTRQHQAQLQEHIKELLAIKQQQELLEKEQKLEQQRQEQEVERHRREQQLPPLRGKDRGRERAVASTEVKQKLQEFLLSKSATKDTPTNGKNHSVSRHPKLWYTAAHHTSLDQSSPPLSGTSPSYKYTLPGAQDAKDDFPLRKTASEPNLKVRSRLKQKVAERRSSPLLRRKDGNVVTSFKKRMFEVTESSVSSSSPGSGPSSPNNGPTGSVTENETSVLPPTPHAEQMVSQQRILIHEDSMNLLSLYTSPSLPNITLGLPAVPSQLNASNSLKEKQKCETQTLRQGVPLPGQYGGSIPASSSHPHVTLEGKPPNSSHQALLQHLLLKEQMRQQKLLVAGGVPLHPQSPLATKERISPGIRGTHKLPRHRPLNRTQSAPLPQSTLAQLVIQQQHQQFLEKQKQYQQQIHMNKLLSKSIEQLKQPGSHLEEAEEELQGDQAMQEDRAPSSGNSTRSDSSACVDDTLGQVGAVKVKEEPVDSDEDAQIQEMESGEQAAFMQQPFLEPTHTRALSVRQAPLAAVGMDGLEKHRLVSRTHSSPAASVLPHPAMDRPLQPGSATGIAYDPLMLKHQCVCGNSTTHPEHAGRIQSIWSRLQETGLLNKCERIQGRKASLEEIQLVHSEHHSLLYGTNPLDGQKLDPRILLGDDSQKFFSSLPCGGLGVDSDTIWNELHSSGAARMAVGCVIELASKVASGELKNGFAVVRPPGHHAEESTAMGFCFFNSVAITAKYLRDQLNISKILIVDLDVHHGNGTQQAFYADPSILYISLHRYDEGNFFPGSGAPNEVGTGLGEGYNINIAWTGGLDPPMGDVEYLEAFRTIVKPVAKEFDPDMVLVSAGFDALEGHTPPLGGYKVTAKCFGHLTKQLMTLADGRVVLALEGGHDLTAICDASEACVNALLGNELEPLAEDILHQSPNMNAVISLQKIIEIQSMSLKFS", "test": "Inhibition of HDAC9 (unknown origin) at 10 uM in presence of ATP relative to control", "method_in_brief": "(§3)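 HDAC enzyme inhibition was run by a contract laboratory.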"}, "[9]": {"test": "cells", "type": "functional, cell-based", "settings": "Homo sapiens, XG6, 48 h"}, "[10]": {"system": "Plasma", "test": "Drug uptake in Wistar rat plasma at 5 mg/kg, po administered via gavage or 1 mg/kg, iv after 4 to 24 hrs by LC-MS/MS analysis", "type": "ADME, organism-based", "settings": "in vivo", "method_in_brief": "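Wistar rats dosed once at 5 mg/kg po or 1 mg/kg iv. Plasma levels were followed as mean ± SEM over 24 h postdose and checked against the limit of quantitation at each time point.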"}, "[11]": {"molecular_target": "SRSF protein kinase 3 (Homo sapiens) (UniProt Q9UPE1)", "sequence (Q9UPE1 whole entry, the tested form may be a part)": "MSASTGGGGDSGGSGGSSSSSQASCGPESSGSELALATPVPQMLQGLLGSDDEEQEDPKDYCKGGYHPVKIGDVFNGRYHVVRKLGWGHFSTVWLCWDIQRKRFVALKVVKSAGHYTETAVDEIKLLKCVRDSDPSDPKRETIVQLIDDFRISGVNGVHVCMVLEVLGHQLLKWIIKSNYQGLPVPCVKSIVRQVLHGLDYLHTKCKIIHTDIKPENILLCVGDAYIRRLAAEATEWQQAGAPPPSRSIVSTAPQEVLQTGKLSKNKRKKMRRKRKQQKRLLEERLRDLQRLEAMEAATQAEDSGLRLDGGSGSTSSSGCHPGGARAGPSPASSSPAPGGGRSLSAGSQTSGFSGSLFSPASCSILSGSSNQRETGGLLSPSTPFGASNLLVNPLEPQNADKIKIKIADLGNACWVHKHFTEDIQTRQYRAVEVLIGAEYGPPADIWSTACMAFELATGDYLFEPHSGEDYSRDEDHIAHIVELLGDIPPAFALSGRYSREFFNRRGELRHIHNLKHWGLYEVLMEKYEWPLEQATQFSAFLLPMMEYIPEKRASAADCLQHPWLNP", "test": "Inhibition of wild type human SRPK3 (P41 to P567 residues) expressed in bacterial cells assessed as residual activity at 1 uM by KINOMEscan assay relative to control", "type": "cell-based"}, "[12]": {"molecular_target": "Non-receptor tyrosine-protein kinase TYK2 (Homo sapiens, UniProt P29597)", "test": "Inhibition of wild type human TYK2 (V877 to C1187 residues) expressed in mammalian cells assessed as residual activity at 1 uM by KINOMEscan assay relative to control", "type": "cell-based"}, "[13]": {"molecular_target": "Tyrosine-protein kinase JAK1 (Homo sapiens, UniProt P23458)", "sequence (P23458 whole entry)": "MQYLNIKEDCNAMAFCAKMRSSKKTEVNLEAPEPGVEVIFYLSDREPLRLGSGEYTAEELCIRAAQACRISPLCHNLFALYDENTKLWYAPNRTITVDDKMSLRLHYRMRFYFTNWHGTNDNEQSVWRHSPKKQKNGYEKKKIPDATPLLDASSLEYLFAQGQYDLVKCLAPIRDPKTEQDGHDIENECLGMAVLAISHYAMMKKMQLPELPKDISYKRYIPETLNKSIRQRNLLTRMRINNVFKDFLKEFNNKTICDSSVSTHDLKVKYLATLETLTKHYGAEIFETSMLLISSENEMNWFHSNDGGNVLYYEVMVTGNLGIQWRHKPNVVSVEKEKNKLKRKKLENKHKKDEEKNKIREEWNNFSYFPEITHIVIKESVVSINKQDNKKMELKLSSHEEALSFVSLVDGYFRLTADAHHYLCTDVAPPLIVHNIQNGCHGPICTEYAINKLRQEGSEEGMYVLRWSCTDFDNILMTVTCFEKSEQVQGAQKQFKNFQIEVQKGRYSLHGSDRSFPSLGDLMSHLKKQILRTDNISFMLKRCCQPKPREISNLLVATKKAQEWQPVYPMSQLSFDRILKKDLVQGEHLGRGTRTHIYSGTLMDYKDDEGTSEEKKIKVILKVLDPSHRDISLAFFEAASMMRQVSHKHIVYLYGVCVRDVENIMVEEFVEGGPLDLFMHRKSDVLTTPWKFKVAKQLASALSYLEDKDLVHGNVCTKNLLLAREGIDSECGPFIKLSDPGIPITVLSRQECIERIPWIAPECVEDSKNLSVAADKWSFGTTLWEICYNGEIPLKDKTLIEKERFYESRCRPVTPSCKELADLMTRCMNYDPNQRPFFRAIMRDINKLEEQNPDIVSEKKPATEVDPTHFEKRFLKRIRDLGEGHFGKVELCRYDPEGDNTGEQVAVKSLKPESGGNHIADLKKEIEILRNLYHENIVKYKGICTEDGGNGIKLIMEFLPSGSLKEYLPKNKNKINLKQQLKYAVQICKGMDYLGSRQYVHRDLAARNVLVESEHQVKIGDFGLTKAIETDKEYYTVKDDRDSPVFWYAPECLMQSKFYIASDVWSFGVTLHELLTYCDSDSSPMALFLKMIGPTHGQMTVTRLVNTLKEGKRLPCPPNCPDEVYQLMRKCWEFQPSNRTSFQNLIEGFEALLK", "test": "Inhibition of human JAK1 using poly[Glu:Tyr] as substrate in presence of [gamma-33P]-ATP", "method_in_brief": "as §2"}, "[14]": {"test": "cells", "type": "functional, cell-based", "settings": "Homo sapiens, NKYS, 48 h"}, "[15]": {"molecular_target": "T1, Tyrosine-protein kinase JAK3", "test": "Inhibition of wild type human JAK3 (I781 to S1124 residues) expressed in mammalian cells assessed as residual activity at 1 uM by KINOMEscan assay relative to control", "type": "cell-based", "settings": "read-out: Activity"}, "[16]": {"test": "AUC (0 to infinity) in Wistar rat at 1 mg/kg, iv by LC-MS/MS analysis", "type": "ADME, organism-based", "design": "dose 1 mg/kg, time infinity, route intravenous", "settings": "in vivo", "method_in_brief": "as §1"}, "[17]": {"molecular_target": "Polyamine deacetylase HDAC10 (Homo sapiens, UniProt Q969S8)", "sequence (Q969S8 whole entry, the tested form may be a part)": "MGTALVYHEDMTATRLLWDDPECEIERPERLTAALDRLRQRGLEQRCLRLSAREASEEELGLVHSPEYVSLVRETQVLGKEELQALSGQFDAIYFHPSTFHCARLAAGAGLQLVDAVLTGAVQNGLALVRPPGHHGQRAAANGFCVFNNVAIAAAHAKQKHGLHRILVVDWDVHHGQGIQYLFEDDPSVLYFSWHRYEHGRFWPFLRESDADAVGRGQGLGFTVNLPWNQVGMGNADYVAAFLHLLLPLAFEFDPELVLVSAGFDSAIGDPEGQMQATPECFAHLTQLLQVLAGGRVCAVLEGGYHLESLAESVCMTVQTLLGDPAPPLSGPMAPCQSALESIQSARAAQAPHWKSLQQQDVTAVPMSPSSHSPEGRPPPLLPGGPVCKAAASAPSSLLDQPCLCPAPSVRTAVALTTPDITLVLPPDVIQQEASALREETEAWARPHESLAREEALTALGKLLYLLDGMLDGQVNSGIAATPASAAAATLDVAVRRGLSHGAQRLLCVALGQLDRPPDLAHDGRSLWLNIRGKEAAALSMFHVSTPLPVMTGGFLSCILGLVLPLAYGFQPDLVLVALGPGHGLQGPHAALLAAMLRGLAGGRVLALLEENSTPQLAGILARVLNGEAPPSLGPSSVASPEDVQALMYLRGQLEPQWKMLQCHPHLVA", "test": "Inhibition of human HDAC10 using fluorogenic peptide from p53 residues 379 to 382 as substrate in presence of ATP", "method_in_brief": "as §3"}, "[18]": {"system": "Jurkat", "test": "cells", "type": "functional, cell-based", "settings": "Homo sapiens"}, "[19]": {"molecular_target": "Rho-associated protein kinase 2 (Homo sapiens) (UniProt O75116)", "sequence (O75116 whole entry, looked up, the tested form may be a part)": "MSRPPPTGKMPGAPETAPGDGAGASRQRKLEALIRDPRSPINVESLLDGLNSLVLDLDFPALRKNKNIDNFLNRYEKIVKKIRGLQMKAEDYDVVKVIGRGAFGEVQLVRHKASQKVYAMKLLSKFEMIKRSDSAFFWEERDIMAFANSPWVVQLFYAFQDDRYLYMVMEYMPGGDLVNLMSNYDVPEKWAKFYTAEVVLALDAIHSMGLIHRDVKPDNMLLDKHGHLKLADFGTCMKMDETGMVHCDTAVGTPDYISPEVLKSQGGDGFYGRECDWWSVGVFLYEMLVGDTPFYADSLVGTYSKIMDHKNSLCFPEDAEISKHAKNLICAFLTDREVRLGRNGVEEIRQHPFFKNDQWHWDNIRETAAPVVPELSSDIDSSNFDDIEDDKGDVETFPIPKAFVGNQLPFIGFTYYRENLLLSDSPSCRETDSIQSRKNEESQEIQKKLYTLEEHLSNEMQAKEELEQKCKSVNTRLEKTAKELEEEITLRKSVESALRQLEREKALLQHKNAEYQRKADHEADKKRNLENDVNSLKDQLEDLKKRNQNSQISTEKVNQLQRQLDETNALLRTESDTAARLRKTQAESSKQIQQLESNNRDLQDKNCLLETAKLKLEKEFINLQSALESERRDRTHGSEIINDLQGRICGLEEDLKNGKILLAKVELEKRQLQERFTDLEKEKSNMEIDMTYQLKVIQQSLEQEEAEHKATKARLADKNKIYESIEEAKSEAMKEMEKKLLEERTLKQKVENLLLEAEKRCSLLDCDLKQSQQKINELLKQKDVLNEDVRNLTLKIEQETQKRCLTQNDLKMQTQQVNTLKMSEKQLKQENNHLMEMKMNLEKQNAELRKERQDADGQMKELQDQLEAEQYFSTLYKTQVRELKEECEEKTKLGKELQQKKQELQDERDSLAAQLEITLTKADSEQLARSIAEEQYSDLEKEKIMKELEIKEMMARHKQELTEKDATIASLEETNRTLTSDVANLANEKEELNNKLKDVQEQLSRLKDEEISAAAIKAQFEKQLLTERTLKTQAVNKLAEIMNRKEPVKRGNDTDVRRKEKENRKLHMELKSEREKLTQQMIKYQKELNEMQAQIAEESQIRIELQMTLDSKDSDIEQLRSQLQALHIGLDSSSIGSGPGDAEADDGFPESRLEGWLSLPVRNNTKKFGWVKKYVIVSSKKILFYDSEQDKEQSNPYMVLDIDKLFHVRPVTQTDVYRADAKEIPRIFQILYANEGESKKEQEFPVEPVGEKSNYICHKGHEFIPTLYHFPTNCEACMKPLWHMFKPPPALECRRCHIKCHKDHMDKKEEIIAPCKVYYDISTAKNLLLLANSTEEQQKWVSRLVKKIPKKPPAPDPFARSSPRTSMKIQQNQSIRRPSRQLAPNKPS", "test": "Inhibition of wild type human ROCK2 (M1 to T431 residues) expressed in mammalian cells assessed as residual activity at 1 uM by KINOMEscan assay relative to control", "type": "cell-based"}},
  "data": [
    {"smiles": "O=C(CCCCCCn1cc(-c2ncnc3[nH]ccc23)cn1)NO", "values": [
      {"measurement": "viability at 24 h, 100 µM", "setting": "[1]", "value": 56, "unit": "%"},
      {"measurement": "Activity", "setting": "[2]", "value": "Dose-dependent effect"},
      {"measurement": "Cmax", "setting": "[3]", "value": 15.9, "unit": "ng/mL"},
      {"measurement": "half-life", "setting": "[4]", "value": 21, "unit": "min"},
      {"measurement": "inhibition", "setting": "[5]", "value": 27, "unit": "%"},
      {"measurement": "IC50", "setting": "[6]", "value": 1.33, "unit": "µM"},
      {"measurement": "IC50", "setting": "[7]", "value": 0.569, "unit": "µM"},
      {"measurement": "inhibition", "setting": "[8]", "value": 30, "unit": "%"},
      {"measurement": "IC50", "setting": "[9]", "value": 2.01, "unit": "µM"},
      {"measurement": "Drug uptake", "setting": "[10]", "value": "Not Active"},
      {"measurement": "Activity", "setting": "[11]", "value": 18, "unit": "%"},
      {"measurement": "Activity", "setting": "[12]", "value": 3.3, "unit": "%"},
      {"measurement": "IC50", "setting": "[13]", "value": 0.017, "unit": "µM"},
      {"measurement": "IC50", "setting": "[14]", "value": 0.45, "unit": "µM"},
      {"measurement": "activity at 1 µM", "setting": "[15]", "value": 0.75, "unit": "%"},
      {"measurement": "AUC(0-inf)", "setting": "[16]", "value": 175, "unit": "ng·h/mL"},
      {"measurement": "IC50", "setting": "[17]", "value": 0.019, "unit": "µM"},
      {"measurement": "IC50", "setting": "[18]", "value": 0.47, "unit": "µM"},
      {"measurement": "Activity", "setting": "[19]", "value": 29, "unit": "%"}
    ]}
  ]
}
